Shown are actives, neighbours in structure and some others; about 1.9% of the full set was active somewhere.
M4 ag – agonists of human muscarinic M4 receptor (CHRM4); CHO-K1 hM4/Gqi5, Fluo-8 calcium fluorescence; vehicle 0%, full acetylcholine response 100%; AID 624127; actives 0.14% (n = 360,000); activation, % at 3 µM;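 active = activation above the run mean over all test wells plus 3 SD, cut at about 32% in these data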;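 note: peak over basal fluorescence ratio per well then scaled between controls; 0% = DMSO wells and 100% = acetylcholine at EC100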
Target sequence (P08173 whole entry, looked up): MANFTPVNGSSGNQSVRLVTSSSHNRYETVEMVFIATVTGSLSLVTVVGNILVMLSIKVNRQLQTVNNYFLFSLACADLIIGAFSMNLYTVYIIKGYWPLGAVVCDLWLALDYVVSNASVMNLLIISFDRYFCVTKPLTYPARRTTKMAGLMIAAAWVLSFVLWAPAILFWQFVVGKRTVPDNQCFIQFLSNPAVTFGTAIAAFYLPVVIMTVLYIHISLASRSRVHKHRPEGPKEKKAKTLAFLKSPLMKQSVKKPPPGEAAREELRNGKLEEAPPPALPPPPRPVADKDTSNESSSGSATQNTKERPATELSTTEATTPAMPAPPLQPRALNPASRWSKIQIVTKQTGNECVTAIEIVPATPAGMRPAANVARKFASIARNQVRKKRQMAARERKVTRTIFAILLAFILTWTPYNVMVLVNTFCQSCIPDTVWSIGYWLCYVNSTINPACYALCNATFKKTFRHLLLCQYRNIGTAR
CHRM4 PAM – CHRM4 positive allosteric modulation; actives 0.4% (n = 360,000); P08173; CHO-K1 hM4/Gqi5, Fluo-8 calcium fluorescence, ACh EC20; 0% = ACh EC20, 100% = maximal ACh; activation, % at 3 µM;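 active = activation above its plate's cutoff, the mean activation of sample wells plus 3 SD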
M5 antag – blocks acetylcholine activation of human M5 receptor; AID 624040; CHO-hM5 cells, Fluo-8 calcium fluorescence, ACh EC80; P08912; actives 0.59% (n = 360,000); inhibition, % at 3 µM;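 active = inhibition above a per-plate cutoff, the mean of that plate's test compounds plus 3 SD, cut at about 27% in these data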;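 note: 0% = acetylcholine EC80 with DMSO and 100% = DMSO without agonist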
CHRM5 PAM – positive allosteric modulators of human muscarinic M5 receptor | P08912 | CHO-K1 hM5, Fluo-8 calcium, ACh EC20 PAM; 0% = ACh EC20, 100% = ACh EC100 | AID 624038 | activation, % at 3 µM | actives 0.3% (n = 360,000);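 active = activation above the run cutoff, the mean activation of all test compounds plus 3 SD, cut at about 18% in these data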
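System: CHO-K1 hM5 cells. Reagent: acetylcholine, EC20 level. Compound dosing: single dose, 3 µM nominal final test concentration. Timing: Post-acetylcholine fluorescence recording 140 s. Detection: Fluo-8 calcium fluorescence. Read-out: % activation, ACh-normalized. Benchmarks: ACh EC20 and EC100 wells. Repeats: singlicate, one well per test compound.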
CHRM5 agonist – agonists of human muscarinic M5 receptor (CHRM5) | P08912 | CHO-K1 hM5 cells, Fluo-8 calcium fluorescence; 0% DMSO wells, 100% maximal acetylcholine response | activation, % at 3 µM | actives 0.19% (n = 360,000) | AID 624037;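 active = activation above the run's mean over test compounds plus 3 SD, cut at about 23% in these data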;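 note: signal is peak over basal fluorescence ratio across the kinetic read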
M4 antag – CHRM4 antagonism in calcium assay; CHO-hM4 cells, ACh EC80, Fluo-8 calcium fluorescence; P08173; actives 0.73% (n = 360,000); AID 624125; inhibition, % at 3 µM;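 active = inhibition above its plate's cutoff, the mean inhibition of sample wells plus 3 SD, cut at about 27% in these data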;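 note: 0% = acetylcholine EC80 with DMSO and 100% = DMSO without agonist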
The depositor's hits bear a star.

SMILES | M4 ag | CHRM4 PAM | M5 antag | CHRM5 PAM | CHRM5 agonist | M4 antag
CCOC(=O)c1cnc2ccc(Br)cc2c1NCC(C)O (centres undefined) | 0 | 4 | -2 | 4 | -2 | -1
COc1ccc(C(C)=O)cc1CSc1ccc2c(c1)OCCO2 | 4 | -3 | 17 | -7 | -5 | 4
COc1cccc(/C(C)=N/Nc2ccc(S(=O)(=O)N3CCCCC3)cn2)c1 | 1 | 2 | 3 | 2 | -4 | 2
COCCNC(=O)C(c1ccc(O)cc1)N(Cc1ccccc1)C(=O)CCC(=O)Nc1nccs1 (centres undefined) | 1 | -2 | 12 | -2 | -1 | 10
O=C1NC(=S)NC1(c1ccccc1)c1ccccc1 | 0 | -9 | 9 | -14 | -11 | 41*
COCCCN(C(=S)NC(=O)c1ccc(C(C)(C)C)cc1)c1c(N)n(Cc2ccccc2)c(=O)[nH]c1=O | 2 | 27* | 6 | -1 | -2 | -2
CC(C)OC(=O)c1c(NC(=O)CCC(=O)O)sc2c1CCCCC2 | 1 | 21* | -1 | 16 | -2 | 16
Cc1cc(Cl)c(S(=O)(=O)N2CC(C)OC(C)C2)cc1OCC(N)=O (centres undefined) | 1 | -3 | 10 | -5 | 0 | 10
COc1ccc(CCn2c(=O)[nH]c3cc(C(=O)NCCCN4CCOCC4)ccc3c2=O)cc1OC | 1 | -1 | 6 | 2 | 3 | -7
COc1cc(Cl)c(C)cc1NC(=O)c1ccc(NS(=O)(=O)c2ccc(F)c(F)c2)cc1 | 0 | 20* | 5 | 8 | 1 | -9
CC(=NNC(=O)c1ccncc1)c1cc(Cl)ccc1Cl | 0 | 4 | 18 | -10 | -1 | 5
COc1ccccc1N1CCN(C2CCCN(C(=O)CCC(C)=O)C2)CC1 (centres undefined) | 0 | -5 | -10 | 1 | 4 | 3
O=C(NCCCN1CCOCC1)c1ccc(Sc2ccc(F)cc2)c([N+](=O)[O-])c1 | 3 | -9 | -7 | -1 | -6 | 1
CCN(C(=O)CSc1nc2ccccc2c(=O)n1Cc1ccc(C)cc1)C1CCS(=O)(=O)C1 (centres undefined) | 0 | 1 | 5 | -1 | -4 | -1
CCOc1ccc(-c2c(C(=O)N/N=C(\C)c3cccnc3)nnn2-c2nonc2N)cc1 | 3 | 11 | -4 | 20* | 7 | 8
CCOc1cc(CNCCSc2nnnn2C)cc(Br)c1OCc1ccc(F)cc1 | 22 | -14 | 25 | -21 | -1 | 28*
CCOc1ccc(S(=O)(=O)NC(Cc2cnc[nH]2)C(=O)O)cc1 (centres undefined) | 3 | 21* | 5 | 9 | 5 | -6
CC1CCCC(C)N1C(=O)c1ccccc1Nc1ccc(SC(F)F)cc1 (centres undefined) | -1 | -2 | -6 | 22* | -6 | -7
CCCCn1c(N)c(N(CC)C(=O)C2=COCCO2)c(=O)[nH]c1=O | 1 | 2 | -9 | 6 | 4 | 3
COc1cccc(C(=O)Nc2nc(-c3ccccc3)c(-c3ccccc3)o2)c1 | 0 | -1 | 2 | -2 | 0 | -6
COc1ccc(C2(c3ccc(OC)cc3)NC(=O)N(CC(=O)NC3CCS(=O)(=O)C3)C2=O)cc1 (centres undefined) | 1 | 5 | 12 | 8 | 1 | -6
CC(O)CC(=O)OC[C@]12CC[C@H]3[C@@](C)(CC[C@H]4C(C)(C)CCC[C@]34C)[C@@H]1CC(C1=CC(=O)OC1O)O2 (some centres undefined) | 3 | -12 | 13 | -3 | 0 | 64*
CC(=O)C1=C(C)NC(SCC(=O)c2ccc(Cl)c(Cl)c2)=C(C#N)C1c1ccco1 (centres undefined) | 8 | 14 | -4 | -3 | 1 | -7
COc1cc(C(=O)NCC(c2ccco2)N2CCCC2)ccc1OCc1ccc(Cl)cc1Cl (centres undefined) | 5 | -17 | -11 | -43 | -11 | 52*
CCOC(=O)c1ccccc1Cc1nc2ccccc2c(=O)[nH]1 | 1 | -6 | 44* | -21 | -10 | -2
SMILES | M4 ag | CHRM4 PAM | M5 antag | CHRM5 PAM | CHRM5 agonist | M4 antag
CCc1ccccc1NC(=O)CN1CCN(C(=O)CN2C(=O)NC3(CCCCC3C)C2=O)CC1 (centres undefined) | 0 | -2 | 4 | -3 | 0 | 1
COc1ccc(N2CCN(S(=O)(=O)c3ccc4c(c3)CC(C)N4C(=O)C3CC3)CC2)cc1 (centres undefined) | 0 | -6 | 27* | -13 | -3 | 8
O=C(Nc1cc(S(=O)(=O)N2CCOCC2)ccc1N1CCCC1)c1cccnc1Cl | 0 | 11 | 0 | 3 | 2 | 28*
Cc1ccc(N2C(=O)CS(=O)C(c3ccccc3)C2=O)cc1C (centres undefined) | 20 | 3 | 28* | -9 | -2 | 3
C=C1C(=O)C=C2CN(C(=O)c3ccccc3)[C@@](Cc3ccc(F)cc3)(C(=O)OC)[C@@H]12 | 143* | -18 | 93* | -41 | 81* | 96*
Cc1ccc(NS(=O)(=O)c2ccc(C3CCCCC3)cc2)cc1 | 12 | -18 | 27* | -18 | 5 | 49*
CCN(CC)c1nc2c(c(=O)n(C)c(=O)n2C)n1CCCc1ccccc1 | 2 | -2 | 9 | -1 | 2 | -9
CCOc1ccccc1OCCC(=O)OCC(=O)c1ccc[nH]1 | 1 | -9 | 7 | -1 | 1 | 3
O=C(NNC(=O)C1CC(=O)N(Cc2ccccc2)C1)c1ccc(Br)cc1 (centres undefined) | 1 | -1 | 29* | -7 | -5 | 0
Cc1cccc(N(C)c2cc(-c3ccc(F)cc3)nc3ccnn23)c1 | -1 | -7 | -5 | 1 | 0 | 3
Cc1c(Cl)c([N+](=O)[O-])nn1CCCC(=O)Nc1c(C)n(C)n(-c2ccccc2)c1=O | 1 | -42 | 17 | -31 | -19 | 27*
O=C(Nc1ccccc1)Nc1cnccn1 | 2 | 5 | 5 | -2 | -1 | -6
Cc1nn(C)cc1C(C(=O)NC1CCCCC1)N(C(=O)c1cnccn1)c1ccc(Oc2ccccc2)cc1 (centres undefined) | 2 | 24* | -9 | 1 | -2 | -11
O=C(C[n+]1ccccc1)N/N=C/c1ccc(F)cc1 | 10 | -6 | 10 | -3 | 1 | -5
CCOc1ccc(C(=O)Nc2nnc(S(=O)(=O)Nc3ccccc3C)s2)cc1 | 4 | 6 | -2 | -4 | 0 | -6

High-throughput results as filed in PubChem.
